Data on one compound can be found in ChEMBL document CHEMBL1629448, “Identification and synthesis of novel inhibitors of acetyl-CoA carboxylase with in vitro and in vivo efficacy on fat oxidation” (J Med Chem, 2010).

Data set [1] addresses T1, Pyruvate carboxylase, mitochondrial (Bos taurus) (UniProt Q29RK2).
T1 sequence (whole entry): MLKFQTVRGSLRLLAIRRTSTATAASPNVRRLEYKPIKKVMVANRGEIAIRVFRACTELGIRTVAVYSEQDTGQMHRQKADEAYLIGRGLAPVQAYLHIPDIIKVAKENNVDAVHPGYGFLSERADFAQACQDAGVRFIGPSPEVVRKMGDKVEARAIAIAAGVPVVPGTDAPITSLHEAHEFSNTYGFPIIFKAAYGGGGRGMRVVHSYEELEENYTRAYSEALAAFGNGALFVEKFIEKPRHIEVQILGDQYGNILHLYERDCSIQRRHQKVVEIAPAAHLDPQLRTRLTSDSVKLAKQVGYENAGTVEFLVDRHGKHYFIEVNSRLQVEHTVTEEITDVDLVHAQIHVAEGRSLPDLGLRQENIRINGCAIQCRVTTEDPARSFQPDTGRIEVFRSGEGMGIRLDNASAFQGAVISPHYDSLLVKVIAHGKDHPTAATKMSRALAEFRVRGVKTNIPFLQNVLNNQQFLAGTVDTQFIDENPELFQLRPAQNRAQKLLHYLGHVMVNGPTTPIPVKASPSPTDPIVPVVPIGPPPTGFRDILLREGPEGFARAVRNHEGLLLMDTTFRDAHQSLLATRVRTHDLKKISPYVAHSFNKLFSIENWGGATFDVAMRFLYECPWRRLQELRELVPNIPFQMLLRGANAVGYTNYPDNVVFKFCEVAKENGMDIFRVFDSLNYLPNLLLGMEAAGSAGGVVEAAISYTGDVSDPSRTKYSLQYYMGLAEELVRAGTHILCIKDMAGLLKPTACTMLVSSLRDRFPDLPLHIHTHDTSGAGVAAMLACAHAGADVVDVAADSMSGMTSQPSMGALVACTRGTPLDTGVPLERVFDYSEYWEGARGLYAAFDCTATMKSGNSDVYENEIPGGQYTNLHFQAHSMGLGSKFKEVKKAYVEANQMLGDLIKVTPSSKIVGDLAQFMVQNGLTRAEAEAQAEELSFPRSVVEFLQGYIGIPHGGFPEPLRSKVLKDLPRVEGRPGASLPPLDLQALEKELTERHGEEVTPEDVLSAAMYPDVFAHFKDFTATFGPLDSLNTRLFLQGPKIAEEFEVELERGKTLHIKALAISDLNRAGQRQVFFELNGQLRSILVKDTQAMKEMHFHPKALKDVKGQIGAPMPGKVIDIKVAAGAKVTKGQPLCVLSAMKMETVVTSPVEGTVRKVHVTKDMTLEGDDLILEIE
Kind of data set: Inhibition of bovine pyruvate carboxylase.

In a further data set the test system is Hepatocyte. Kind of data set: Stimulation of fat oxidation in human hepatocytes assessed as release of 3H2O from ss-oxidation of [9,10(n)-3[3H]palmitic acid after 4 hrs. Format: functional, cell-based. A digest of the protocol: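 Attached human hepatocytes washed with PBS, then incubated in DMEM with 5 μM ³H-palmitic acid (15000 Bq/ml), 0.2 mg/mL BSA, 500 μM L-carnitine, 0.1% DMSO, 25 mM glucose and inhibitor. Started with 0.5 μCi [³H]palmitate. ³H₂O release measured after 4 h by scintillation. Expressed as fold of the 0 μM control; means ± SEM (n = 4).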

The subject of the next data set is Rattus norvegicus. The data set is described as follows: Plasma concentration in Wistar rat at 3 mg/kg, iv measured immediately after dosing. As to conditions: in vivo. Format: ADME, organism-based. Details: dose 3 mg/kg, route intravenous. In a few lines:
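Wistar rats given an intravenous bolus of 3 mg/kg in 5% solutol solution. Plasma sampled at eight time points over 24 h. Drug quantified by LC-MS/MS against an internal standard. C0h is the concentration immediately after dosing; AUC0-inf, clearance, t1/2 and Vdss were also derived.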

Each structure is given as a SMILES string. Calls of active or inactive are those of the source. The rule behind the calls is not given here.

Turning to `CC(=O)N[C@@H](C)CCc1ccc(Oc2ccc(OC(C)C)nc2)cc1`, the inhibition result in data set [1] was “inactive”. In the data set with Hepatocyte, the Activity result was “Dose-dependent effect”. Further, in the data set on Rattus norvegicus, the concentration is 5.2 µM.
